Columns and labels:
[1] = target: Histone-lysine N-methyltransferase EZH2 (Homo sapiens) (UniProt Q15910); test: Inhibition of EZH2 in human SUM159 cells assessed as increase in ALDHbr cells by LSR2 cytometer (reference value: 4.8%); format: cell-based; parameters: scale not given: the % may be the effect or the level left; conditions: dose 0.0 µM
Outline: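 SUM159 cells exposed continuously for 72 h in adherent culture to graded doses centred on the IC50. ALDHbr proportion measured by ALDEFLUOR flow cytometry (LSR2) with DEAB as negative control; n = 10.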

[2] = test system: SUM149PT; test: Anticancer activity against human SUM149 cells assessed as ALDHbr cells by LSR2 cytometer (reference value: 6.8%); format: functional
Outline: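 Cells continuously exposed to drug for 72 h in adherent culture; single-cell suspensions stained with ALDEFLUOR kit and ALDH-high population measured by flow cytometry (LSR2) against a DEAB control. Residual ALDHbr proportion reported (n = 8), mean ± SD, Student's t-test.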

[3] = target: T1, Splicing factor 3B subunit 2 (Homo sapiens) (UniProt Q13435); test: Inhibition of SF3B2 in human BrCa-MZ-01 cells assessed as K-score by measuring ALDHbr cells by LSR2 cytometer; format: cell-based
T1 sequence (whole entry): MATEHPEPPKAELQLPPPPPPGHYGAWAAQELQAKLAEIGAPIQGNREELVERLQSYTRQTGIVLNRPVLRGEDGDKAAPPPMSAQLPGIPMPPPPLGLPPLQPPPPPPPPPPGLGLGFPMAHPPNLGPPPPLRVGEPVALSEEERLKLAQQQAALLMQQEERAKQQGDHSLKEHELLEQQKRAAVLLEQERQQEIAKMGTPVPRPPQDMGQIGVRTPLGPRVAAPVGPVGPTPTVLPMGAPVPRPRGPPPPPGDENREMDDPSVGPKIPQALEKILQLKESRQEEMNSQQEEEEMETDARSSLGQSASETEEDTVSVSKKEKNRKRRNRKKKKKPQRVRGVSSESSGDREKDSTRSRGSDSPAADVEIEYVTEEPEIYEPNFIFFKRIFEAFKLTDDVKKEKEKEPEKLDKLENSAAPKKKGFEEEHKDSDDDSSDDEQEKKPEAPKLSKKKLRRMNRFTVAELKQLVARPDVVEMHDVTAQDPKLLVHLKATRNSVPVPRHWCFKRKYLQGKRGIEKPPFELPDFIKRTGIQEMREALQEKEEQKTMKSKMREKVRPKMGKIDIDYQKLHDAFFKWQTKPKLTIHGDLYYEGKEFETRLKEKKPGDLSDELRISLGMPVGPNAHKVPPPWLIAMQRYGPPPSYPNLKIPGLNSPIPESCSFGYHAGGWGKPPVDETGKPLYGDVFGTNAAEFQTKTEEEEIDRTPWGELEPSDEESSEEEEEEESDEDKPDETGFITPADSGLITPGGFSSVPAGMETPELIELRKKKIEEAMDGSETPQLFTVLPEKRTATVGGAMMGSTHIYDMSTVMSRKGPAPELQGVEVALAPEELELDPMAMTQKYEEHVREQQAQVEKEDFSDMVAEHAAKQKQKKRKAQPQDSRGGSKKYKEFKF
Outline: (§1)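 Cell lines exposed for 72 h in adherent culture to a range of concentrations centred on the MTS-derived IC50. ALDHbr proportion measured by ALDEFLUOR flow cytometry (LSR2). K-score is the linear regression coefficient, on log10-transformed doses, between the untreated condition and the dose predicted to give a 50% decrease or increase in ALDHbr proportion versus control.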

[4] = target: T1, Splicing factor 3B subunit 2 (Homo sapiens); test: Inhibition of SF3B2 in human SUM159 cells assessed as K-score by measuring ALDHbr cells by LSR2 cytometer; format: cell-based; outline: as §1
[5] = target: T1, Splicing factor 3B subunit 2 (Homo sapiens); test: Inhibition of SF3B2 in human S68 cells assessed as K-score by measuring ALDHbr cells by LSR2 cytometer; format: cell-based; outline: as §1
[6] = target: T1, Splicing factor 3B subunit 2 (Homo sapiens); test: Inhibition of SF3B2 in human MDA-MB-436 cells assessed as K-score by measuring ALDHbr cells by LSR2 cytometer; format: cell-based; outline: as §1
[7] = target: T1, Splicing factor 3B subunit 2 (Homo sapiens); test: Inhibition of SF3B2 in human SUM149 cells assessed as K-score by measuring ALDHbr cells by LSR2 cytometer; format: cell-based; outline: as §1
[8] = target: T2, Double-stranded RNA-specific editase 1 (Homo sapiens) (UniProt P78563); test: Inhibition of ADARB1 in human MDA-MB-436 cells assessed as K-score by measuring ALDHbr cells by LSR2 cytometer; format: cell-based
T2 sequence (whole entry): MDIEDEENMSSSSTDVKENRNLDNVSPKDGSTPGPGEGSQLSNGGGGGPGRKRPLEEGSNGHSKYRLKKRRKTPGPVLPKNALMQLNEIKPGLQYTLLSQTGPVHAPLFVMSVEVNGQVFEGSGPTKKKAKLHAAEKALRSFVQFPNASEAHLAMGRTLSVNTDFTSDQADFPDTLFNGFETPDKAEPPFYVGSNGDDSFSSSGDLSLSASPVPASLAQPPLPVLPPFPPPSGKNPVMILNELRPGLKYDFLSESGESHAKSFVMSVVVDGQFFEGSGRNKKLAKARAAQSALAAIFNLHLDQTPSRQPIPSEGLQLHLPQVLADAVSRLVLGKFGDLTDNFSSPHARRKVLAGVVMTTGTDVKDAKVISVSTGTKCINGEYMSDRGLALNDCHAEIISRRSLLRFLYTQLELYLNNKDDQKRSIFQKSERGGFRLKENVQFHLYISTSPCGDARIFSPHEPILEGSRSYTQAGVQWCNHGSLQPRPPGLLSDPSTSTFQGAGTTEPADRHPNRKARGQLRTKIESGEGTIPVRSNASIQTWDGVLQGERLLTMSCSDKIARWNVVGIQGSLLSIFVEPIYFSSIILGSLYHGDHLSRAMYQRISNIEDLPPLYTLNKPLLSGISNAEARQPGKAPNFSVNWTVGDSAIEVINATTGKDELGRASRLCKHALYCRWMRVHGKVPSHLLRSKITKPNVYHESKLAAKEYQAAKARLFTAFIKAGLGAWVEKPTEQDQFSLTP
Outline: (§2)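 Breast cancer lines exposed continuously for 72 h in adherent culture to a range of doses centred on the MTS-derived IC50 (72 h MTS, absorbance 540 nm). ALDHbr fraction measured by ALDEFLUOR flow cytometry (LSR2) with DEAB control. K-score = linear regression coefficient between untreated condition and the log10 dose at which ALDHbr proportion changes by 50% versus control.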

[9] = target: T2, Double-stranded RNA-specific editase 1 (Homo sapiens); test: Inhibition of ADARB1 in human SUM149 cells assessed as K-score by measuring ALDHbr cells by LSR2 cytometer; format: cell-based; outline: as §2
[10] = target: T2, Double-stranded RNA-specific editase 1 (Homo sapiens); test: Inhibition of ADARB1 in human SUM159 cells assessed as K-score by measuring ALDHbr cells by LSR2 cytometer; format: cell-based; outline: as §2
[11] = target: T2, Double-stranded RNA-specific editase 1 (Homo sapiens); test: Inhibition of ADARB1 in human S68 cells assessed as K-score by measuring ALDHbr cells by LSR2 cytometer; format: cell-based; outline: as §2
[12] = target: T2, Double-stranded RNA-specific editase 1 (Homo sapiens); test: Inhibition of ADARB1 in human BrCa-MZ-01cells assessed as K-score by measuring ALDHbr cells by LSR2 cytometer; format: cell-based; outline: as §2
[13] = test system: Proteasome; test: Inhibition of proteasome in human S68 cells assessed as K-score by measuring ALDHbr cells by LSR2 cytometer; conditions: condition breast cancer; outline: as §2
[14] = test system: Proteasome; test: Inhibition of proteasome in human SUM149 cells assessed as K-score by measuring ALDHbr cells by LSR2 cytometer; conditions: condition breast cancer; outline: as §2
[15] = test system: Proteasome; test: Inhibition of proteasome in human BrCa-MZ-01 cells assessed as K-score by measuring ALDHbr cells by LSR2 cytometer; conditions: condition breast cancer; outline: as §2
[16] = test system: Proteasome; test: Inhibition of proteasome in human SUM159 cells assessed as K-score by measuring ALDHbr cells by LSR2 cytometer; conditions: condition breast cancer; outline: as §2
[17] = test system: Proteasome; test: Inhibition of proteasome in human MDA-MB-436 cells assessed as K-score by measuring ALDHbr cells by LSR2 cytometer; conditions: condition breast cancer; outline: as §2
[18] = target: Runt-related transcription factor 1 (Homo sapiens) (UniProt Q01196); test: Inhibition of RUNX1 in human SUM159 cells assessed as K-score by measuring ALDHbr cells by LSR2 cytometer; format: cell-based; outline: as §1
Chain of Runt-related transcription factor 1 (Homo sapiens) (Q01196 whole entry): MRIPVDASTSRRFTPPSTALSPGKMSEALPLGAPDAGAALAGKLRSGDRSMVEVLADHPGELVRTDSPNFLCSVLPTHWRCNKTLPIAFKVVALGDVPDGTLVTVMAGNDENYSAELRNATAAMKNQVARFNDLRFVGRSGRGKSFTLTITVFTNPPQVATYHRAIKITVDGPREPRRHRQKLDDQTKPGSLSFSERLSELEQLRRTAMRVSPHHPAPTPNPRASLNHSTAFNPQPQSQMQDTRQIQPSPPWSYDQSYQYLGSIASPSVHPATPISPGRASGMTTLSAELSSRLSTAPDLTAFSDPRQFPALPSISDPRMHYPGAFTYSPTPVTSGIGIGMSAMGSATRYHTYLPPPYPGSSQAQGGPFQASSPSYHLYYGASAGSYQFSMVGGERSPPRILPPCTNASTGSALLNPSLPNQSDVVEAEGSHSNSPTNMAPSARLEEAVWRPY

[19] = target: Runt-related transcription factor 1 (Homo sapiens) (UniProt Q01196); test: Inhibition of RUNX1 in human SUM149 cells assessed as K-score by measuring ALDHbr cells by LSR2 cytometer; format: cell-based; outline: as §1
[20] = target: Runt-related transcription factor 1 (Homo sapiens) (UniProt Q01196); test: Inhibition of RUNX1 in human MDA-MB-436 cells assessed as K-score by measuring ALDHbr cells by LSR2 cytometer; format: cell-based; outline: as §1
[21] = target: Runt-related transcription factor 1 (Homo sapiens) (UniProt Q01196); test: Inhibition of RUNX1 in human S68 cells assessed as K-score by measuring ALDHbr cells by LSR2 cytometer; format: cell-based; outline: as §1
[22] = target: Runt-related transcription factor 1 (Homo sapiens) (UniProt Q01196); test: Inhibition of RUNX1 in human BrCa-MZ-01 cells assessed as K-score by measuring ALDHbr cells by LSR2 cytometer; format: cell-based; outline: as §1

Chain of Histone-lysine N-methyltransferase EZH2 (Homo sapiens) (Q15910 whole entry, looked up): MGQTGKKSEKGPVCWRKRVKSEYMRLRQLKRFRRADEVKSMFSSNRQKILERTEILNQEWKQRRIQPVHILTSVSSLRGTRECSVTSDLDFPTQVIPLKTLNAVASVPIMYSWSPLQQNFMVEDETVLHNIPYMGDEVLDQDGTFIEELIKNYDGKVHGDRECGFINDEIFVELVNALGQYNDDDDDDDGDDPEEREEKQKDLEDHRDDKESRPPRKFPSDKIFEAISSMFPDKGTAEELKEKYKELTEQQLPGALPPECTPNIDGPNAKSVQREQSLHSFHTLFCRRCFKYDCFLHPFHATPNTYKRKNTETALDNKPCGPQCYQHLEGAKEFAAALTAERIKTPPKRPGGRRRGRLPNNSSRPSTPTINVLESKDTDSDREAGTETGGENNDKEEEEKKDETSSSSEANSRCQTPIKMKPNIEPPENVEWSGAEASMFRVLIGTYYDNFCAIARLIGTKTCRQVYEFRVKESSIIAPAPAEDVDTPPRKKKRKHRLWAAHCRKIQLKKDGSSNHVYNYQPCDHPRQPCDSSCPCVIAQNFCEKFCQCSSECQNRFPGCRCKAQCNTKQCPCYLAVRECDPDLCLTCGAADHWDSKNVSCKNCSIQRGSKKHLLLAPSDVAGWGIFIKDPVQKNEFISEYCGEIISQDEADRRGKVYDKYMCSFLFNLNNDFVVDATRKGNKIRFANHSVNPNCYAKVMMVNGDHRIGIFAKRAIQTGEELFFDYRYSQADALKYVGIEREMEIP

`CCN(CC)c1ccc(C=O)cc1` showed an Activity [1] of 0.2% and an Activity [2] of 0.3%.

In the case of `CO[C@]1(C)C[C@@]2(CO2)[C@H](O)[C@@H](/C=C/C(C)=C/C[C@@H]2O[C@H](C)[C@H](NC(=O)/C=C\[C@H](C)OC(C)=O)C[C@@H]2C)O1`, the Activity [3] is reported as 0.05, the Activity [4] is reported as 0.25 and the Activity [5] is reported as -0.16. It also gave an Activity [6] of -0.15 and an Activity [7] of -0.19.

`Nc1ncnc2c1nnn2[C@@H]1O[C@H](CO)[C@@H](O)[C@H]1O` gave an Activity [8] of -0.02, an Activity [9] of 0.12 and an Activity [10] of -0.11. The Activity [11] was -0.01 and the Activity [12] was -0.01.

With `CC(C)C[C@H](NC(=O)[C@H](Cc1ccccc1)NC(=O)c1cnccn1)B(O)O` [BORTEZOMIB] the Activity [13] was -0.14, the Activity [14] was -0.11 and the Activity [15] was -0.07. The Activity [16] was 0.07 and the Activity [17] was -0.06.

For `CC(C)C[C@H](NC(=O)[C@H](CCc1ccccc1)NC(=O)CN1CCOCC1)C(=O)N[C@@H](Cc1ccccc1)C(=O)N[C@@H](CC(C)C)C(=O)[C@@]1(C)CO1` [CARFILZOMIB], the Activity [13] was -0.09, the Activity [14] was -0.03 and the Activity [15] was -0.08. For the same compound, the Activity [16] was 0.01 and the Activity [17] was -0.08.

In the case of `O=C1CN=C(c2ccc[nH]2)c2cc(Cl)ccc2N1`, the Activity [18] is reported as 0.09, the Activity [19] is reported as -0.04 and the Activity [20] is reported as 0. It also gave an Activity [21] of -0.07 and an Activity [22] of -0.04.

Reference: ChEMBL document CHEMBL5712908, “A genome-wide RNAi screen reveals essential therapeutic targets of breast cancer stem cells” (2019)
